Sampled rows, rich in hits. Any-hit rate of the full collection: about 1.5%.
NR1D1 modulator – Rev-erb alpha (human) modulation; Rev-erbα–FITC-DNA binding, fluorescence polarization, 90 min; activity, % at 10 µM; 370,000 tested, 0.79% active; AID 1259318;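 active = activity above about 14%, limit read from the data; passing the limit was not always enough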;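 note: 0% = DMSO wells with 35 nM protein and 100% = DMSO wells with 750 nM protein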
PG9 binder – PG9 antibody binding by small molecule; AID 624416; inhibition, % at 6.7 µM; 360,000 tested, 0.43% active; TR-FRET gp120-PG9 antibody binding; in the data active = inhibition above about 8.5%
NR2E3 ag-1 – NR2E3 (human) agonism. 320,000 tested, 0.12% active. Q9Y5X4. AID 2300. inhibition of corepressor binding, % at 4.78 µM. GST-NR2E3/biotin-RetCOR TR-FRET, 1536-well;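 active = percent inhibition above the cutoff of mean plus 3 SD of all tested compounds, set per screening campaign, cut at about 20% in these data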;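 note: 0% = DMSO wells and 100% = biotin wells as full block of FRET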
Target sequence (Q9Y5X4 whole entry, looked up): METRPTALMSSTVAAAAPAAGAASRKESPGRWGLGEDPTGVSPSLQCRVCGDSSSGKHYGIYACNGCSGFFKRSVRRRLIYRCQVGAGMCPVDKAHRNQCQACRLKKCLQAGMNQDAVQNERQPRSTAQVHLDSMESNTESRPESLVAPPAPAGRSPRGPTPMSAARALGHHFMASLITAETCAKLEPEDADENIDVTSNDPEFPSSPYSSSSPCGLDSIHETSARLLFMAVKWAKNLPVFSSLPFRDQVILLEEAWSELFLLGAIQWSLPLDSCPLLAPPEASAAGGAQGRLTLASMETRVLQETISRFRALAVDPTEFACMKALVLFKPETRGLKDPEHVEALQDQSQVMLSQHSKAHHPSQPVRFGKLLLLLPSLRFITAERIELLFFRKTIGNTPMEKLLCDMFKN
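System: GST-NR2E3 and biotin-RetCOR proteins; probe or stimulus: 7 nM biotin-RetCOR; doses: compound at 4.8 µM, single dose; schedule: Compound–protein incubation for 5 h at 4 °C; detection: time-resolved FRET; read-out: percent inhibition; controls: biotin wells as high control, 0.6% DMSO wells as low control; format: 1536-well plates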
NR2E3 ag-2 – agonists of human NR2E3 nuclear receptor. AID 602229. Q9Y5X4. inhibition of corepressor binding, % at 3.98 µM. CHO-S Gal4-NCOR/VP16-NR2E3 two-hybrid, luciferase. 360,000 tested, 0.35% active;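 active = inhibition above the mean of all tested compounds plus 3 SD, cut at about 70% in these data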;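 note: 0% = DMSO with NR2E3 transfected cells and 100% = cells lacking NR2E3 construct; higher means lower luciferase signal from less NR2E3 corepressor binding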
PG9 binder conf – PG9 antibody binding, confirmed; shares compounds with PG9 binder; TR-FRET PG9 antibody binding, biochemical; inhibition, % at 6.7 µM; 1,500 tested, 90% active; in the data active = inhibition above about 9%
PGV04 counter – binds control antibody PGV04 in PG9 binder counter-screen | shares compounds with PG9 binder | TR-FRET PGV04 antibody-gp120 binding, biochemical | inhibition, % at 6.7 µM | 1,500 tested, 95% active; in the data active = inhibition above about 9.5%
NR1D1 mod conf – confirmation of modulators of human Rev-erb alpha DNA binding. shares compounds with NR1D1 modulator. AID 1259319. activation, % at 25 µM. Rev-erb alpha FITC-DNA binding, fluorescence polarization, 90 min. 3,000 tested, 61% active;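 active = activation at or above a set limit, or at least 3 SD above the negative control mean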;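 note: 0% = 35 nM protein with DMSO and 100% = 750 nM protein high control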
RORg DNA counter – RORgamma DNA-binding activity, dose-response counter-screen; AID 1259320; purified RORgamma protein-FITC-DNA binding, fluorescence polarization; 910 tested, 8% active; IC50, µM; shares compounds with NR1D1 modulator;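 active = Compounds whose fitted half-maximal concentration for disrupting protein-DNA binding is below 10 micromolar; the record names Rev-erb in its text, so the target is in doubt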
* = called active by the depositor; i = inactive; . = no result given.

SMILES	NR1D1 modulator	PG9 binder	NR2E3 ag-1	NR2E3 ag-2	PG9 binder conf	PGV04 counter	NR1D1 mod conf	others
Cc1ccc2[nH]c(=O)c(CN(C)C(=O)c3cccs3)cc2c1	5	-2	1	-15	.	.	.
CCCCN1CC(=O)N2[C@H](C[C@@]3(C)c4ccccc4N(S(=O)(=O)c4ccccc4)[C@@H]23)C1=O	2	.	.	.	.	.	.
CCCCC(C(=O)NC1CCCC1)N(Cc1ccccc1)C(=O)c1snc(C(N)=O)c1N (stereo not given)	22*	-1	5	-9	.	.	-1
O=c1c2cc(Br)ccc2[nH]c(=S)n1Cc1ccccc1	39*	2	-3	-72	.	.	18*
C[C@H]1[C@@H](OC(=O)NCCc2ccccc2)CC[C@@]23CCCN2C(=O)CCC[C@@H]13	-2	.	.	.	.	.	.
Brc1cc(Br)c2nc3c(cc2c1)CCC3	33*	52*	18	-39	58*	66*	23*
COc1ccc(C(=O)Cn2cnc3ccc(Cl)cc3c2=O)cc1F	33*	21*	-1	-21	36*	48*	32*	RORg DNA counter=i
COc1ccccc1NC(=O)OCCN1CCCC12CCC(c1ccccc1)CC2 (stereo not given)	0	.	.	.	.	.	.
Cc1ccc(-n2nnc(-c3cc4ccccc4nc3Cl)n2)cc1	35*	0	7	-20	.	.	30*
Cc1ccc(-c2nnc(NCc3nc4ccccc4[nH]3)c3ccccc23)cc1S(=O)(=O)N(C)C	76*	11*	-1	13	21*	34*	53*	RORg DNA counter=>40
N#Cc1nc(-c2ccc(OCc3ccccc3)cc2)oc1N1CCC(C(N)=O)CC1	41*	9.5*	4	-11	9.1*	16*	8
O=C(Nc1ccc(Br)cc1)OC1CC2CC1[C@H]1CCCCN1[C@H]2Cc1ccccc1 (stereo not given in full)	7	.	.	.	.	.	.
Cc1cccc(S(=O)(=O)N2CCC[C@H]2C(=O)N2CCC[C@@H]2C(=O)NCc2ccccc2)c1	-2	-2	.	.	.	.	.
CCCC(=O)Nc1c2c(nc3ccccc13)N(c1ccccc1)CC2	.	.	-1	-16	.	.	.
Nc1nc2c(-c3ccc(Br)cc3)nnn2c2ccccc12	5	11*	2	-154	13*	30*	.
CCOC(=O)c1c(-c2ccccc2)csc1NC(=O)/C(C#N)=C/c1ccc(O)c(OC)c1	26*	2	-2	-1	.	.	36*	RORg DNA counter=>40
Cc1cc(-c2sccc2Br)nc(-n2cccc2)n1	50*	11*	.	3	23*	32*	27*
Cc1ccc(NC(=O)NNC(=O)CCn2nc(C)c([N+](=O)[O-])c2C)cc1C	-8	.	.	.	.	.	.
CCOC(=O)c1sc(Nc2nc(C)cc(C)n2)nc1C	1	0	3	14	.	.	.
C[C@@H]1O[C@@H](OC[C@H]2OC(Oc3c(-c4ccc(OCCO)c(OCCO)c4)oc4cc(OCCO)cc(O)c4c3=O)[C@H](O)[C@@H](O)[C@@H]2O)[C@H](O)[C@H](O)[C@H]1O (stereo not given in full)	15	.	.	.	.	.	.
CC(=O)N[C@@H](CCC(N)=O)C(=O)O	2	.	.	.	.	.	.
COc1cc(/C=C/C(=O)OCC(=O)Nc2ccccc2Cl)cc(OC)c1OC	-11	23*	-1	-7	27*	41*	.
CC(=O)Cc1nsc(NC(=O)c2c(-c3ccccc3Cl)noc2C)n1	6	-1	1	0	.	.	.
Cn1c(-c2ccc(C=O)s2)nc2c3ccccc3c3ccccc3c21	135*	8.9*	-2	-52	6	8	114*
c1ccc(-c2nc(N3CCOCC3)cc(N3CCOCC3)n2)cc1	1	0	-3	3	.	.	.
SMILES	NR1D1 modulator	PG9 binder	NR2E3 ag-1	NR2E3 ag-2	PG9 binder conf	PGV04 counter	NR1D1 mod conf	others
COC(=O)C[C@@H]1CC[C@H]2[C@H](COc3ccc(NC(=O)c4cccc(C(F)(F)F)c4)cc3C(=O)N2C)O1	-5	.	.	.	.	.	.
COC(=O)c1cc(Br)c(=O)n(-c2ccccn2)c1	-1	1	0	22	.	.	.
O=C(O)c1ccccc1NC(=O)C(c1ccccc1)c1ccccc1	-7	-2	-1	-2	.	.	.
Cc1ccccc1N(C(=O)c1snc(C(N)=O)c1N)C(C(=O)NCc1ccccc1)c1ccc(O)cc1 (stereo not given)	19*	30*	0	1	31*	45*	-6
CCOC(=O)CSc1nc2cc(OCC)ccc2cc1C#N	83*	28*	2	-114	38*	58*	72*	RORg DNA counter=>40
O=C(COC(=O)c1cccnc1SCC(=O)NCc1ccccc1)NCc1ccccc1	53*	32*	15	-25	37*	53*	52*	RORg DNA counter=>40
Cc1cc(C)c2nc(SCC(=O)N3CCCCC3)c(C#N)cc2c1	27*	-1	.	-14	.	.	23*
Cc1ccc(OCc2nn3c(C4CCCCC4)nnc3s2)cc1	2	.	.	.	.	.	.
CCn1c(/C=C/c2c[nH]c3ccccc23)nc2ccccc2c1=O	1	-1	1	-105	.	.	.
O=C(CSc1ncnc2c1oc1ccccc12)Nc1cccc(F)c1	343*	69*	1	-45	67*	87*	322*	RORg DNA counter=i
CCN(CC)CCCN1C(=O)C(O)=C(C(=O)c2cc3cccc(OC)c3o2)C1c1ccncc1 (stereo not given)	-1	15*	11	-18	26*	37*	.
O=C(CN1CCCCC1)Nc1c2c(nc3ccccc13)N(c1ccccc1)CC2	109*	48*	-11	6	72*	79*	75*	RORg DNA counter=>40
O=C(Nc1ccccc1)n1ccc2ccc(-c3ccc4cc[nH]c4c3)cc21	4	.	.	.	.	.	.
CC(=O)c1cc(-c2ccccc2S(=O)(=O)NC(C)(C)C)c(=O)n2c1CCC2	-1	.	.	.	.	.	.
COc1cccc2c(NCc3ccccc3)nc(-n3c(N)nc4ccccc43)nc12	-1	.	.	.	.	.	.
COc1ccc(N2CCN(c3ccc(NC(=O)c4ccc5c(c4)OCO5)cc3C#N)CC2)cc1	.	.	4	-23	.	.	.
Nc1c(S(=O)(=O)c2cccc(Cl)c2)c2nc3ccccc3nc2n1CCN1CCOCC1	32*	11*	0	-3	3	4	4
O=C(CCN1C(=O)c2cccc3cccc(c23)C1=O)Nc1ccon1	43*	12*	1	1	17*	36*	30*
O=C(CSc1nc2sc3c(c2c(=O)n1-c1ccc(Cl)cc1)CCC3)Nc1ccc(C(=O)O)cc1	-13	.	.	.	.	.	.
C[C@H](O)[C@@H]1C(=O)N2CCc3c([nH]c4c(-c5ccc6c(c5)OCO6)cccc34)[C@@H]2C[C@@H]1N(C)C(=O)OCc1ccccc1	1	.	.	.	.	.	.
